# ChEMBL document CHEMBL1806388, “3-(3-Phenoxybenzyl)amino-β-carboline: a novel antitumor drug targeting α-tubulin” (Bioorg Med Chem Lett, 2011)
# The source made the active and inactive calls. The rule behind the calls is not given here.
# Columns and labels:
# [1] = Cytotoxicity against human HeLaS3 cells after 24 to 72 hrs by MTT assay; type: functional, cell-based; conditions: HeLa S3
# How it was run: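 Growth inhibition of HeLa S-3 cells measured by MTT assay; IC50 taken as the drug concentration inhibiting cell growth by 50%. Values are mean ± S.D. of four independent experiments, each run in triplicate.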
# [2] = Cell cycle arrest in human HeLaS3 cells assessed as accumulation at S phase at 150 nM after 24 hrs using propidium iodide staining by flow cytometry (reference value: 19.62%); conditions: HeLa S3
# [3] = Cell cycle arrest in human HeLaS3 cells assessed as accumulation at sub-G1 phase at 150 nM after 36 hrs using propidium iodide staining by flow cytometry (reference value: 1.51%); conditions: HeLa S3
# HeLa S3 [4] = test: Induction of apoptosis in human HeLaS3 cells assessed as chromatin condensation at 150 to 1000 nM after 48 hrs using Hoechst 33342 staining by confocal laser microscopic analysis; type: functional, cell-based
# How it was run: (§1)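 HeLa S-3 cells treated with 0, 150, 300 or 1000 nM for 48 h, then nuclei stained with Hoechst 33342 and examined by fluorescence microscopy for chromatin condensation and fragmented nuclei.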
# [5] = Cell cycle arrest in human HeLaS3 cells assessed as accumulation at sub-G1 phase at 150 nM after 24 hrs using propidium iodide staining by flow cytometry (reference value: 1.51%); conditions: HeLa S3
# [6] = Cell cycle arrest in human HeLaS3 cells assessed as accumulation at sub-G1 phase at 150 nM after 12 hrs using propidium iodide staining by flow cytometry (reference value: 1.51%); conditions: HeLa S3
# HeLa S3 [7] = test: Induction of apoptosis in human HeLaS3 cells assessed as DNA fragmentation at 150 to 1000 nM after 48 hrs by electrophoresis analysis; type: functional, cell-based
# How it was run: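 HeLa S-3 cells exposed to 0–1000 nM for 48 h; genomic DNA extracted and run on a 2% agarose gel next to a 100 bp ladder to look for fragmentation.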
# HeLa S3 [8] = test: Induction of apoptosis in human HeLaS3 cells assessed as fragmented nuclei at 150 to 1000 nM after 48 hrs using Hoechst 33342 staining by confocal laser microscopic analysis; type: functional, cell-based; how it was run: as §1
# [9] = Cell cycle arrest in human HeLaS3 cells assessed as accumulation at G2/M phase at 150 nM after 12 hrs using propidium iodide staining by flow cytometry (reference value: 22.45%); conditions: HeLa S3
# [10] = Cell cycle arrest in human HeLaS3 cells assessed as accumulation at sub-G1 phase at 150 nM after 48 hrs using propidium iodide staining by flow cytometry (reference value: 1.51%); conditions: HeLa S3
# Homo sapiens [11] = species on record: Homo sapiens; test: Binding affinity to alpha-tubulin in human HeLaS3 whole cell extract by MALDI/TOF-MS nalaysis
# [12] = Cell cycle arrest in human HeLaS3 cells assessed as accumulation at G1 phase at 150 nM after 48 hrs using propidium iodide staining by flow cytometry (reference value: 56.42%); conditions: HeLa S3
# [13] = Cell cycle arrest in human HeLaS3 cells assessed as accumulation at S phase at 150 nM after 36 hrs using propidium iodide staining by flow cytometry (reference value: 19.62%); conditions: HeLa S3
# [14] = Cell cycle arrest in human HeLaS3 cells assessed as accumulation at S phase at 150 nM after 48 hrs using propidium iodide staining by flow cytometry (reference value: 19.62%); conditions: HeLa S3
# Homo sapiens [15] = species on record: Homo sapiens; test: Binding affinity to enolase in human HeLaS3 whole cell extract by MALDI/TOF-MS nalaysis
# [16] = Cell cycle arrest in human HeLaS3 cells assessed as accumulation at G1 phase at 150 nM after 24 hrs using propidium iodide staining by flow cytometry (reference value: 56.42%); conditions: HeLa S3
# [17] = Cell cycle arrest in human HeLaS3 cells assessed as accumulation at G2/M phase at 150 nM after 36 hrs using propidium iodide staining by flow cytometry (reference value: 22.45%); conditions: HeLa S3
# [18] = Cell cycle arrest in human HeLaS3 cells assessed as accumulation at G2/M phase at 150 nM after 48 hrs using propidium iodide staining by flow cytometry (reference value: 22.45%); conditions: HeLa S3
# [19] = Cell cycle arrest in human HeLaS3 cells assessed as accumulation at G2/M phase at 150 nM after 24 hrs using propidium iodide staining by flow cytometry (reference value: 22.45%); conditions: HeLa S3
# [20] = Cell cycle arrest in human HeLaS3 cells assessed as accumulation at G1 phase at 150 nM after 12 hrs using propidium iodide staining by flow cytometry (reference value: 56.42%); conditions: HeLa S3
# [21] = Cell cycle arrest in human HeLaS3 cells assessed as accumulation at S phase at 150 nM after 12 hrs using propidium iodide staining by flow cytometry (reference value: 19.62%); conditions: HeLa S3
# HeLa S3 [22] = test: Induction of apoptosis in human HeLaS3 cells assessed as increase of activated caspase 3 level by Western blot analysis; type: functional, cell-based; conditions: TDE = time-dependent effect
# How it was run: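 Cleaved caspase-3 detected by Western blot of HeLa S-3 cell extracts after 6, 12, 24 or 48 h treatment; untreated extract as control, β-actin as loading control.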
# [23] = Cell cycle arrest in human HeLaS3 cells assessed as accumulation at G1 phase at 150 nM after 36 hrs using propidium iodide staining by flow cytometry (reference value: 56.42%); conditions: HeLa S3
smiles,measurement,setting,value
COc1cccc(CNc2nccc3c2[nH]c2ccccc23)c1,IC50,[1],24 µM
c1ccc(CNc2nccc3c2[nH]c2ccccc23)cc1,IC50,[1],24 µM
c1ccc(CNc2cc3c(cn2)[nH]c2ccccc23)cc1,IC50,[1],0.11 µM
Cc1ccccc1CNc1nccc2c1[nH]c1ccccc12,IC50,[1],13 µM
COc1ccc(CNc2nccc3c2[nH]c2ccccc23)cc1,IC50,[1],22 µM
COc1cc(CNc2cc3c(cn2)[nH]c2ccccc23)cc(OC)c1,IC50,[1],1.7 µM
O=[N+]([O-])c1cccc(CNc2cc3c(cn2)[nH]c2ccccc23)c1,IC50,[1],> 30 µM
c1ccc(Oc2cccc(CNc3nccc4c3[nH]c3ccccc34)c2)cc1,IC50,[1],2.3 µM
COc1ccc(CNc2cc3c(cn2)[nH]c2ccccc23)cc1,IC50,[1],20 µM
Cc1ccccc1CNc1cc2c(cn1)[nH]c1ccccc12,IC50,[1],0.3 µM
Clc1ccc(CNc2cc3c(cn2)[nH]c2ccccc23)cc1,IC50,[1],6.1 µM
COc1cccc(CNc2cc3c(cn2)[nH]c2ccccc23)c1,IC50,[1],0.79 µM
Clc1ccccc1CNc1cc2c(cn1)[nH]c1ccccc12,IC50,[1],1 µM
Clc1cccc(CNc2nccc3c2[nH]c2ccccc23)c1,IC50,[1],20 µM
Clc1ccccc1CNc1nccc2c1[nH]c1ccccc12,IC50,[1],19 µM
Cc1ccc(CNc2cc3c(cn2)[nH]c2ccccc23)cc1,IC50,[1],6.2 µM
c1ccc(Oc2ccc(CNc3cc4c(cn3)[nH]c3ccccc34)cc2)cc1,IC50,[1],1.2 µM
COc1cc(CNc2cc3c(cn2)[nH]c2ccccc23)cc(OC)c1OC,IC50,[1],0.22 µM
Clc1cccc(CNc2cc3c(cn2)[nH]c2ccccc23)c1,IC50,[1],0.83 µM
COc1ccccc1CNc1cc2c(cn1)[nH]c1ccccc12,IC50,[1],0.8 µM
c1ccc(COc2cccc(CNc3cc4c(cn3)[nH]c3ccccc34)c2)cc1,IC50,[1],0.38 µM
Oc1ccccc1CNc1nccc2c1[nH]c1ccccc12,IC50,[1],19 µM
Oc1ccc(CNc2cc3c(cn2)[nH]c2ccccc23)cc1,IC50,[1],1.7 µM
COc1ccc(CNc2cc3c(cn2)[nH]c2ccccc23)c(OC)c1,IC50,[1],4.8 µM
FC(F)(F)c1ccc(CNc2cc3c(cn2)[nH]c2ccccc23)cc1,IC50,[1],47 µM
Oc1cccc(CNc2cc3c(cn2)[nH]c2ccccc23)c1,IC50,[1],0.92 µM
c1ccc(Oc2ccc(CNc3nccc4c3[nH]c3ccccc34)cc2)cc1,IC50,[1],15 µM
O=[N+]([O-])c1ccccc1CNc1cc2c(cn1)[nH]c1ccccc12,IC50,[1],14 µM
COc1ccc(CNc2cc3c(cn2)[nH]c2ccccc23)c(OC)c1OC,IC50,[1],4 µM
c1ccc(-c2ccc(CNc3cc4c(cn3)[nH]c3ccccc34)cc2)cc1,IC50,[1],> 30 µM
Cc1cccc(CNc2nccc3c2[nH]c2ccccc23)c1,IC50,[1],22 µM
c1ccc(-c2ccccc2CNc2cc3c(cn2)[nH]c2ccccc23)cc1,IC50,[1],3 µM
Cc1ccc(CNc2nccc3c2[nH]c2ccccc23)cc1,IC50,[1],26 µM
COc1cccc(CNc2cc3c(cn2)[nH]c2ccccc23)c1OC,IC50,[1],3.2 µM
COc1ccc(CNc2cc3c(cn2)[nH]c2ccccc23)cc1OC,IC50,[1],> 100 µM
COc1cccc(OC)c1CNc1cc2c(cn1)[nH]c1ccccc12,IC50,[1],2.3 µM
FC(F)(F)c1ccccc1CNc1cc2c(cn1)[nH]c1ccccc12,IC50,[1],6.7 µM
Cc1cccc(CNc2cc3c(cn2)[nH]c2ccccc23)c1,IC50,[1],0.21 µM
Clc1ccc(CNc2nccc3c2[nH]c2ccccc23)cc1Cl,IC50,[1],20 µM
Oc1ccccc1CNc1cc2c(cn1)[nH]c1ccccc12,IC50,[1],28 µM
Clc1ccc(CNc2nccc3c2[nH]c2ccccc23)cc1,IC50,[1],18 µM
COc1ccccc1CNc1nccc2c1[nH]c1ccccc12,IC50,[1],15 µM
c1ccc(Oc2cccc(CNc3cc4c(cn3)[nH]c3ccccc34)c2)cc1,Activity,[2],15.9%
same,Activity,[3],43.5%
same,Activity,HeLa S3 [4],Active
same,Activity,[5],32.7%
same,Activity,[6],9.72%
same,Activity,HeLa S3 [7],Active
same,Activity,HeLa S3 [8],Active
same,Activity,[9],65.9%
same,Activity,[10],50.1%
same,Activity,Homo sapiens [11],Active
same,Activity,[12],18.4%
same,Activity,[13],15.6%
same,IC50,[1],0.074 µM
same,Activity,[14],20.2%
same,Activity,Homo sapiens [15],Active
same,Activity,[16],21.2%
same,Activity,[17],19.2%
same,Activity,[18],9.52%
same,Activity,[19],30%
same,Activity,[20],8.4%
same,Activity,[21],15.4%
same,Activity,HeLa S3 [22],tde
same,Activity,[23],19%
FC(F)(F)c1cccc(CNc2cc3c(cn2)[nH]c2ccccc23)c1,IC50,[1],3.1 µM
COc1ccc(OC)c(CNc2cc3c(cn2)[nH]c2ccccc23)c1,IC50,[1],6.1 µM
